ChEMBL document CHEMBL3994633, “Exploration of phenylpropanoic acids as agonists of the free fatty acid receptor 4 (FFA4): Identification of an orally efficacious FFA4 agonist” (Bioorg Med Chem Lett, 2017)

Key:
[1] = target: T1, Free fatty acid receptor 4 (Homo sapiens, UniProt Q5NUL3); assay: Agonist activity at human FFA4 receptor expressed in human U2OS cells co-expressing Galpha16 assessed as calcium mobilization by Fluo-4 dye based FLIPR assay; assay type: functional, cell-based
T1 sequence (Q5NUL3 whole entry): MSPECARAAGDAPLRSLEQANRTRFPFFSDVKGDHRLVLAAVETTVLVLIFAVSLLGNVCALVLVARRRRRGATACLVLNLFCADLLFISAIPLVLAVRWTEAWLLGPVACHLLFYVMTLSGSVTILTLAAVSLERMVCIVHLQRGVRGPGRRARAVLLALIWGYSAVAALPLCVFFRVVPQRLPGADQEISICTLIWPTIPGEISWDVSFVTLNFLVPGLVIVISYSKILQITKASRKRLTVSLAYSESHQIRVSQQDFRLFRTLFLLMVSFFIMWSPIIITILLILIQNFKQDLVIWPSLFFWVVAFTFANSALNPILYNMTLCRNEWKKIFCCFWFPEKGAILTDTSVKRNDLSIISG
Procedure, shortened: (§1)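 U2OS cells transiently expressing human FFA1 or FFA4. Agonism measured from a ten-point dose-response curve with FLIPR readout, giving EC50 (nM) and efficacy (% max response). Values are means of three experiments.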

[2] = target: T2, Free fatty acid receptor 1 (Homo sapiens, UniProt O14842); assay: Agonist activity at human FFA1 receptor expressed in human U2OS cells co-expressing Galpha16 assessed as calcium mobilization by Fluo-4 dye based FLIPR assay; assay type: functional, cell-based; procedure, shortened: as §1
[3] = target: T3, Free fatty acid receptor 4 (Homo sapiens) (UniProt Q5NUL3); assay: Agonist activity at human FFA4 receptor expressed in human U2OS cells co-expressing Galpha16 assessed as calcium mobilization by Fluo-4 dye based FLIPR assay relative to GSK137647A; assay type: functional, cell-based; procedure, shortened: as §1
T3 sequence (whole entry): T1 sequence (Q5NUL3 whole entry)

[4] = target: T2, Free fatty acid receptor 1; assay: Agonist activity at human FFA1 receptor expressed in human U2OS cells co-expressing Galpha16 assessed as calcium mobilization by Fluo-4 dye based FLIPR assay relative to GSK137647A; assay type: functional, cell-based; procedure, shortened: as §1
[5] = Clearance in C57BL/6J mouse at 3 mg/kg, iv; assay type: ADME, organism-based; conditions: in vivo
Procedure, shortened: (§2)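 C57BL/6J mice (n = 2) dosed intravenously at 3 or 4.2 mg/kg. Clearance (mL/min/kg) and AUC (hr*ng/mL) derived from plasma concentrations.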

[6] = AUC in C57BL/6J mouse at 3 mg/kg, iv; assay type: ADME, organism-based; conditions: in vivo; procedure, shortened: as §2
[7] = Cmax in C57BL/6J mouse at 10 mg/kg, po; assay type: ADME, organism-based; set-up: dose 10 mg/kg, route oral; conditions: in vivo
Procedure, shortened: (§3)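 C57BL/6J mice (n = 2), single oral dose of 10 mg/kg given as a suspension in 0.5% HMPC: 0.1% Tween. Plasma Cmax and AUC (hr*ng/mL) measured; %F calculated against the IV leg.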

[8] = AUC in C57BL/6J mouse at 10 mg/kg, po; assay type: ADME, organism-based; conditions: in vivo; procedure, shortened: as §3
[9] = Oral bioavailability in C57BL/6J mouse at 10 mg/kg; assay type: ADME, organism-based; conditions: in vivo; procedure, shortened: as §3
[10] = Tmax in C57BL/6J mouse at 10 mg/kg, po; assay type: ADME, organism-based; conditions: in vivo
[11] = Volume of distribution at steady state in C57BL/6J mouse at 3 mg/kg, iv or 10 mg/kg, po; assay type: ADME, organism-based; conditions: in vivo, read-out: Vdss
[12] = Protein binding in human plasma; assay type: ADME, cell-free; conditions: read-out: PPB
Homo sapiens [13] = species on record: Homo sapiens; assay: Selectivity ratio of EC50 for human FFA1 receptor expressed in human U2OS cells co-expressing Galpha16 to EC50 for human FFA4 receptor expressed in human U2OS cells co-expressing Galpha16; assay type: cell-based
Homo sapiens [14] = species on record: Homo sapiens; assay: Selectivity ratio of EC50 for human FFA4 receptor expressed in human U2OS cells co-expressing Galpha16 to EC50 for human FFA1 receptor expressed in human U2OS cells co-expressing Galpha16; assay type: cell-based

T2 sequence (O14842 whole entry): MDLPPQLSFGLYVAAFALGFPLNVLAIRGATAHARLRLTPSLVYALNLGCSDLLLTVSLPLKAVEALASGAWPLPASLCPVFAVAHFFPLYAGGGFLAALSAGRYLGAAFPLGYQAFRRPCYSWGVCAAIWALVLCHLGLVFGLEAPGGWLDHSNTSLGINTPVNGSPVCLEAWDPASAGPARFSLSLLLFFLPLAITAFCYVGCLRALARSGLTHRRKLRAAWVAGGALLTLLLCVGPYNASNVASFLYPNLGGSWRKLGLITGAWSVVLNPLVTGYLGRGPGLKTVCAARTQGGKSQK

| Compound | EC50 [1] [nM] | EC50 ([2]; read-out: EC50) [nM] | %max [3] [%] | %max [4] [%] | other results |
| --- | --- | --- | --- | --- | --- |
| O=C(O)CC(O)c1ccc(OCc2ccccc2SC(F)(F)F)cc1 (centres undefined) | > 30000 | – | – | – | – |
| Cc1cc(OCc2ccccc2SC(F)(F)F)ccc1CCC(=O)O | 722 | 1540 | 90 | 108 | – |
| Cc1cc(CCC(=O)O)ccc1OCc1ccccc1 | 750 | > 30000 | 83 | – | – |
| Cc1cc(CCC(=O)O)ccc1OCc1cccc(Oc2ccccc2)c1 | 556 | 3840 | 95 | 90 | – |
| Cc1cccc(COc2ccc(CCC(=O)O)cc2C)c1 | 275 | > 30000 | 100 | – | clearance [5]: 12 mL/min/kg; AUC [6]: 4100 ng·h/mL; Cmax [7]: 3080 ng/mL; AUC [8]: 5350 ng·h/mL; bioavailability [9]: 39%; Tmax [10]: 15 to 30 min; Vd [11]: < 2 L/kg; fraction unbound [12]: < 0.01 |
| CC(CC(=O)O)c1ccc(OCc2ccccc2SC(F)(F)F)cc1 (centres undefined) | 11400 | 13100 | – | 109 | – |
| O=C(O)CCc1ccc(OCc2ccccc2SC(F)(F)F)cc1 | 681 | 1420 | 105 | 74 to 77 | Ratio EC50 (Homo sapiens [13]): 2 |
| Cc1cc(CCC(=O)O)cc(C)c1OCc1ccccc1SC(F)(F)F | 660 | 21800 | 102 | 115 | – |
| Cc1c(CCC(=O)O)ccc(OCc2ccccc2SC(F)(F)F)c1C | 304 | > 30000 | 77 | – | – |
| O=C(O)COc1ccc(OCc2ccccc2SC(F)(F)F)cc1 | 9980 | > 30000 | 85 | – | – |
| O=C(O)CCc1ccc(OCc2ccccc2SC(F)(F)F)c(CO)c1 | 5910 | > 30000 | 53 | – | – |
| COc1cc(CCC(=O)O)ccc1OCc1ccccc1SC(F)(F)F | 1990 | > 30000 | 110 | – | – |
| O=C(O)CCc1ccc(OCc2ccccc2SC(F)(F)F)c2ccccc12 | 2290 | > 30000 | 105 | – | – |
| Cc1cc(CCC(=O)O)ccc1OCc1cccc(Cl)c1 | 362 | 10300 | 104 | 60 | – |
| O=C(O)CCc1ccc(OCc2cccc(Oc3ccccc3)c2)cc1 | 968 | – | 85 | 106 | Ratio EC50 (Homo sapiens [14]): 17 |
| Cc1cc(CCC(=O)O)ccc1OCc1ccccc1Cl | 972 | 11600 | 130 | 80 | – |
| Cc1cc(CCC(=O)O)ccc1OCc1ccccc1C(F)(F)F | 531 | 8600 | 103 | 95 | – |
| Cc1cc(CCC(=O)O)ccc1OCc1cc(C(F)(F)F)ccc1O | 10000 | – | 78 | – | – |
| CC(C)Cc1cc(CCC(=O)O)ccc1OCc1ccccc1SC(F)(F)F | 9660 | > 30000 | 161 | – | – |
| Cc1cc(CCC(=O)O)ccc1OCc1cccc(C(F)(F)F)c1 | 898 | > 30000 | 117 | – | – |

More lines, main results first:

| EC50 [1] [nM] | EC50 ([2]; read-out: EC50) [nM] | %max [3] [%] | %max [4] [%] | Compound | other results |
| --- | --- | --- | --- | --- | --- |
| 40 | 1630 | 97 | 85 | Cc1cc(COc2ccc(CCC(=O)O)cc2C)cc(Oc2ccccc2)c1 | – |
| 172 | 19600 | 106 | 154 | Cc1ccc(OC(C)C)c(COc2ccc(CCC(=O)O)cc2C)c1 | – |
| 53 | > 30000 | 118 | – | Cc1ccc(Br)c(COc2ccc(CCC(=O)O)cc2C)c1 | – |
| 188 | 18100 | 115 | 243 | Cc1ccc(Cl)c(COc2ccc(CCC(=O)O)cc2C)c1 | clearance [5]: 18 mL/min/kg; AUC [6]: 2860 ng·h/mL; Cmax [7]: 3030 ng/mL; AUC [8]: 4400 ng·h/mL; bioavailability [9]: 46%; Tmax [10]: 15 to 30 min; Vd [11]: < 2 L/kg; fraction unbound [12]: < 0.01 |
| 271 | > 30000 | 118 | – | Cc1cc(CCC(=O)O)ccc1OCc1ccccc1OC(C)C | – |
| 60 | > 30000 | 112 | – | Cc1cc(COc2ccc(CCC(=O)O)cc2C)cc(OC(C)C)c1 | clearance [5]: 43 mL/min/kg; AUC [6]: 1170 ng·h/mL; Cmax [7]: 687 ng/mL; AUC [8]: 767 ng·h/mL; bioavailability [9]: 20%; Tmax [10]: 15 to 30 min; Vd [11]: < 2 L/kg; fraction unbound [12]: < 0.01 |
| 236 | > 30000 | 116 | – | Cc1cc(CCC(=O)O)ccc1OCc1ccccc1Br | – |
| 201 | 8510 | 108 | 81 | Cc1cc(CCC(=O)O)ccc1OCc1ccccc1SC(F)(F)F | – |
| 108 | > 10000 | 80 | – | O=C(O)CCc1ccc(OCc2ccccc2SC(F)(F)F)c(Cl)c1 | EC50 ([2]; read-out: pEC50 (converted)): > 31600 nM |
| 60 | 3780 | 66 | 97 | Cc1cc(C)cc(COc2ccc(CCC(=O)O)cc2C)c1 | clearance [5]: 35 mL/min/kg; AUC [6]: 1420 ng·h/mL; Cmax [7]: 2630 ng/mL; AUC [8]: 2600 ng·h/mL; bioavailability [9]: 55%; Tmax [10]: 15 to 30 min; Vd [11]: < 2 L/kg; fraction unbound [12]: < 0.01 |
